Laboratory results reported in ChEMBL document CHEMBL3244343, “7-(Aminoethyl) ether and thioether of daunomycinone” (1979).

Columns and labels:
[1] = Binding affinity to DNA (unknown origin) assessed as DNA interaction by measuring change in melting temperature
How it was run: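 Thermal denaturation (melting temperature) shift of DNA in solution, read as ΔTm in °C. Buffer was 0.010 M phosphate, pH 7.0, with 10^-5 M EDTA plus 5% Me2SO to solubilize the compounds. Other steps followed a previously described method.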

[2] = system: P388; assay: Antitumor activity against mouse P388 cells allografted in mouse assessed as increase in survival time at 0.78 mg/kg, po qd administered from day 1 to day 9 relative to control; format: functional
[3] = system: L1210; assay: Inhibition of RNA synthesis in mouse L1210 cells assessed as inhibition of [3H]uridine incorporation; format: functional; details: read-out: ED50 (the source's name)
How it was run: (§1)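 L1210 leukemia cells in culture. Incorporation of [3H]thymidine (DNA) or [3H]uridine (RNA) was measured, and the dose giving 50% inhibition (ED50) was reported. Follows a previously described procedure, with 1% Me2SO added for some compounds.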

[4] = system: P388; assay: Antitumor activity against mouse P388 cells allografted in mouse assessed as increase in survival time at 1 mg/kg, po q4d administered on days 5, 9 and 13 relative to control; format: functional
How it was run: (§2)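 P388 leukemia cells were injected ip into mice on day 0, and the tumor was allowed to advance before dosing on days 5, 9 and 13. Read-out is the survival time of treated relative to control mice (T/C, %), with ≥125% required for activity. Each value comes from a single test.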

[5] = system: L1210; assay: Inhibition of DNA synthesis in mouse L1210 cells assessed as inhibition of [3H]thymidine incorporation; format: functional; details: read-out: ED50 (the source's name); how it was run: as §1
[6] = system: P388; assay: Antitumor activity against mouse P388 cells allografted in mouse assessed as increase in survival time at 2 mg/kg, po q4d administered on days 5, 9 and 13 relative to control; format: functional; how it was run: as §2
[7] = system: P388; assay: Antitumor activity against mouse P388 cells allografted in mouse assessed as increase in survival time at 50 mg/kg, po q4d administered on days 5, 9 and 13 relative to control; format: functional; how it was run: as §2
[8] = system: P388; assay: Antitumor activity against mouse P388 cells allografted in mouse assessed as increase in survival time at 200 mg/kg, po q4d administered on days 5, 9 and 13 relative to control; format: functional; how it was run: as §2
[9] = system: P388; assay: Antitumor activity against mouse P388 cells allografted in mouse assessed as increase in survival time at 6.25 mg/kg, po qd administered from day 1 to day 9 relative to control; format: functional

Q: What does the source list for `COc1cccc2c1C(=O)c1c(O)c3c(c(O)c1C2=O)C[C@@](O)(C(=O)CO)C[C@@H]3O[C@H]1C[C@H](N)[C@H](O)[C@H](C)O1` [DOXORUBICIN]?
A: ΔTm [1]: 13.6 °C; T/C [2]: 197%; EC50 [3]: 0.7 µM; T/C [4]: 130%; EC50 [5]: 2 µM

Q: With `COc1cccc2c1C(=O)c1c(O)c3c(c(O)c1C2=O)C[C@@](O)(C(C)=O)C[C@@H]3O[C@H]1C[C@H](N)[C@H](O)[C@H](C)O1.Cl` [DAUNORUBICIN HYDROCHLORIDE] as the molecule, how does the ΔTm [1] read?
A: 11.2 °C

Q: And the T/C [2]?
A: 160%

Q: What about the EC50 [3] of the same molecule?
A: 0.3 µM

Q: And the T/C [6]?
A: 133%

Q: What about the EC50 [5] of the same molecule?
A: 0.4 µM

Q: Which ΔTm [1] does the source give for `COc1cccc2c1C(=O)c1c(O)c3c(c(O)c1C2=O)C[C@@](O)(C(C)=O)C[C@@H]3OCCN.Cl` here?
A: 8.2 °C

Q: What about the EC50 [3] of the same molecule?
A: 1 µM

Q: What about the T/C [7] of the same molecule?
A: 112%

Q: And the EC50 [5]?
A: 2 µM

Q: What does the source list for `COc1cccc2c1C(=O)c1c(O)c3c(c(O)c1C2=O)C[C@@](O)(C(C)=O)C[C@@H]3SCCN.Cl`?
A: ΔTm [1]: 6.3 °C; EC50 [3]: 4 µM; T/C [8]: 109%; EC50 [5]: 6 µM

Q: Which ΔTm [1] does the source give for `COc1cccc2c1C(=O)c1c(O)c3c(c(O)c1C2=O)C[C@@](O)(C(C)=O)C[C@@H]3OC(=O)CCN.Cl` here?
A: 1 °C

Q: What about the T/C [9] of the same molecule?
A: 126%

Q: And the EC50 [3]?
A: 6 µM

Q: What about the T/C [7] of the same molecule?
A: 116%

Q: And the EC50 [5]?
A: 8 µM
